Assay outcomes: PubChem, The Scripps Research Institute Molecular Screening Center
CHO parental Ca = signal in parental CHO cells, OX1R antagonist counter-screen | inhibition, % at 5.6 µM | 0.63% of 330,000 active | parental CHO-K1, ATP-induced calcium, Fluo-8 fluorescence | AID 463079;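 active means inhibition above that plate's mean sample inhibition plus 3 SD, cut at about 26% in these data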
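Test system: untransfected parental CHO cell line; also added: ATP stimulus; dosing: 5.6 µM, single dose; signal: calcium-sensitive Fluo-8 fluorescence; measure: percent inhibition of ATP-evoked calcium rise, normalized to controls; benchmarks: low control ATP plus DMSO, high control DMSO only; replication: one well per compound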
TAAR1 agonist = human TAAR1 agonism | CHO RD-HGA16 TAAR1, Fluo-8 calcium fluorescence; vehicle wells 0%, saturating PEA agonist 100% | 0.99% of 360,000 active | AID 624467 | activation, % at 3 µM;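 active means activation above the mean activation of all test compounds in the run plus 3 SD, cut at about 38% in these data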
Target sequence (Q96RJ0 whole entry, looked up): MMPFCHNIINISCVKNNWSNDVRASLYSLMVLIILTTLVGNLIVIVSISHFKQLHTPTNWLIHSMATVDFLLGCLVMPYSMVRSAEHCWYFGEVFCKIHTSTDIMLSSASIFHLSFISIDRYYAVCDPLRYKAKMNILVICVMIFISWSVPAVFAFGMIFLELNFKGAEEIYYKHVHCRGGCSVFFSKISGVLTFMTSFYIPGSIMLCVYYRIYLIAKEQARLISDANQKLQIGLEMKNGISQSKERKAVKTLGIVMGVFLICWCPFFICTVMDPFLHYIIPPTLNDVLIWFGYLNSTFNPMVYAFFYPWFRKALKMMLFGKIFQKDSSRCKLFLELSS
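Assay system: CHO-derived RD-HGA16 cells with stable Gα16 and human TAAR1; timing: 17-24 h seeding, 75 min 37 °C dye, 30 min RT; read-out: % activation from peak over basal fluorescence ratio, DMSO-to-PEA scaled; measured by: kinetic Fluo-8 calcium fluorescence; benchmarks: low control DMSO, high control PEA (EC100); doses: 3 µM single concentration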
OX1R antag-1 = antagonists of human orexin 1 receptor (OX1R); O43613; OX1R-expressing cells, FRET antagonist read-out; inhibition, % at 6.6 µM; 1.8% of 330,000 active; AID 485270; in the data active means inhibition mostly above about 38%, no sharp cut-off; inactive means mostly below about 40%
GPR7 antag = human neuropeptides B/W receptor 1 antagonism; GPR7-expressing cells, fluorescence antagonist assay; inhibition, % at 4.4 µM; 1.1% of 290,000 active; AID 1861; in the data active means inhibition above about 16%, passing the limit was not always enough;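 further: cells stimulated with the agonist NPW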
Target sequence (P48145 whole entry, looked up): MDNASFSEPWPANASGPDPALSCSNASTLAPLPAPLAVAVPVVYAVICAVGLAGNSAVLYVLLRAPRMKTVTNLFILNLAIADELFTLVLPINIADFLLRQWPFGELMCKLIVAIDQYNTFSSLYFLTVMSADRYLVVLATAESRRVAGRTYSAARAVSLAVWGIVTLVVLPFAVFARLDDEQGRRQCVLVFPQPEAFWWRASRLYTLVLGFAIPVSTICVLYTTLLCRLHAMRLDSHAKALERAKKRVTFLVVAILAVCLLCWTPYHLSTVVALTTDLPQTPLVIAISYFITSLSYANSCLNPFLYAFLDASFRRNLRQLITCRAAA
TAAR1 antagonist = antagonists of human TAAR1; Q96RJ0; CHO RD-HGA16 TAAR1, Fluo-8 calcium fluorescence, antagonist; inhibition, % at 3 µM; 1.5% of 360,000 active; AID 624466;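 active means inhibition above a per-plate cutoff, the mean inhibition of test compounds on that plate plus 3 SD, cut at about 49% in these data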
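Test system: RD-HGA16 CHO cells with stable hTAAR1 and Gα16 / Probe or stimulus: EC80 β-phenethylamine stimulus / Times: seeding 17-24 h prior, 75-min 37 °C, 30-min RT dye loading / Detection: Fluo-8 calcium-sensitive fluorescence / Read-out basis: % inhibition scaled between DMSO and EC80 PEA controls / Repeats: singlicate, one well per test compound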
OX1R antag-2 = human HCRTR1 antagonism. O43613. CHO/OX1R cells, Fluo-8 calcium fluorescence, orexin A. inhibition, % at 5 µM. 0.43% of 330,000 active. AID 434989;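 active means inhibition above its plate's threshold, mean inhibition of all tested compounds on the plate plus 3 SD, cut at about 37% in these data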
OX1R HTRF confirm = OX1R (human) antagonism, HTRF confirmed. shares compounds with OX1R antag-1. AID 492964. inhibition, % at 6.6 µM. OX1R-expressing cells, HTRF antagonist assay. 49% of 1,800 active; in the data active means inhibition above about 55%;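 further: CHO cells expressing OX1R stimulated with orexin A at about EC80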
CHO-K1 HTRF = counter-screen for OX1R antagonists: effect in parental CHO-K1 cells; inhibition, % at 6.6 µM; 48% of 1,800 active; shares compounds with OX1R antag-1; HTRF counterscreen; AID 493232; in the data active means inhibition above about 17%
Numbers stand for hits. Shown are actives, neighbours in structure and some others; about 4.6% of the full set was active somewhere.

Screening CC(=O)Nc1cccc(OCC(=O)Nc2ccccc2)c1 returned CHO parental Ca inactive, TAAR1 agonist inactive, OX1R antag-1 inactive, GPR7 antag inactive, TAAR1 antagonist inactive and OX1R antag-2 inactive.
`CCc1cc[n+](C2=C([O-])c3ccccc3C(=O)/C2=N\S(=O)(=O)c2cccs2)cc1` gave CHO parental Ca inactive, TAAR1 agonist inactive, OX1R antag-1 148.7, GPR7 antag inactive, TAAR1 antagonist inactive, OX1R antag-2 inactive, OX1R HTRF confirm 55.7 and CHO-K1 HTRF 80.4.
COc1cc(/C=N/NC(=O)c2ccccc2O)ccc1OC(=O)CC1SC(=O)NC1=O (configuration not stated) was read as CHO parental Ca inactive, TAAR1 agonist inactive, OX1R antag-1 96.5, GPR7 antag inactive, TAAR1 antagonist inactive, OX1R antag-2 inactive, OX1R HTRF confirm inactive and CHO-K1 HTRF inactive.
`O=C(Nc1ccc2nc(-c3ccccc3)oc2c1)c1ccco1` gave CHO parental Ca inactive, TAAR1 agonist inactive, OX1R antag-1 94.5, GPR7 antag inactive, TAAR1 antagonist inactive, OX1R antag-2 inactive, OX1R HTRF confirm 84.5 and CHO-K1 HTRF inactive.
COc1ccc(COC[B-](F)(F)F)cc1 was read as TAAR1 agonist inactive and TAAR1 antagonist inactive.
For CCOC(=O)c1cccc(NC(=O)CCS(=O)(=O)c2cccc3nsnc23)c1 the results were CHO parental Ca inactive, TAAR1 agonist inactive, OX1R antag-1 inactive, GPR7 antag inactive, TAAR1 antagonist inactive and OX1R antag-2 inactive.
`O=C(NN1C(=O)c2ccc(-c3ccc4c(c3)C(=O)N(NC(=O)c3cccnc3)C4=O)cc2C1=O)c1cccnc1` gave CHO parental Ca inactive, TAAR1 agonist inactive, OX1R antag-1 92, GPR7 antag inactive, TAAR1 antagonist inactive, OX1R antag-2 inactive, OX1R HTRF confirm inactive and CHO-K1 HTRF 33.
`O=C(N/N=C/c1ccc(Br)o1)c1cc([N+](=O)[O-])cc([N+](=O)[O-])c1` gave CHO parental Ca inactive, TAAR1 agonist inactive, OX1R antag-1 81.3, GPR7 antag inactive, TAAR1 antagonist inactive, OX1R antag-2 inactive, OX1R HTRF confirm inactive and CHO-K1 HTRF 56.1.
For CCn1c2ccccc2c2cc(NC(=O)c3cc(C)on3)ccc21 the results were CHO parental Ca inactive, TAAR1 agonist inactive, OX1R antag-1 87.9, GPR7 antag inactive, TAAR1 antagonist inactive, OX1R antag-2 inactive, OX1R HTRF confirm 64.1 and CHO-K1 HTRF inactive.
Screening COCCCNC(=O)CN(c1cc(Cl)ccc1OC)S(=O)(=O)c1ccc(C)c([N+](=O)[O-])c1 returned CHO parental Ca inactive, TAAR1 agonist inactive, OX1R antag-1 79, GPR7 antag inactive, TAAR1 antagonist inactive, OX1R antag-2 inactive, OX1R HTRF confirm 59 and CHO-K1 HTRF inactive.
Screening COc1ccc(C(=O)c2[nH]c(N)c(C(=O)c3c[nH]c4ccccc34)c2-c2ccc(F)c(OC)c2)cc1 returned TAAR1 agonist inactive and TAAR1 antagonist inactive.
For COc1ccc(CN2C(=O)C(CC(=O)NCCN3CCOCC3)CC(C(=O)N3CCOCC3)=C2C)cc1 (configuration not stated) the results were TAAR1 agonist inactive and TAAR1 antagonist inactive.
COc1ccc(Cl)cc1N(CC(=O)NCc1ccccn1)S(=O)(=O)c1ccc(C)cc1 was read as TAAR1 agonist inactive and TAAR1 antagonist inactive.
COc1cc(S(=O)(=O)Nc2cccc(C)c2)ccc1NC(=O)c1ccncc1 was read as CHO parental Ca inactive, TAAR1 agonist inactive, OX1R antag-1 inactive, GPR7 antag inactive, TAAR1 antagonist inactive and OX1R antag-2 inactive.
For Cc1ccc(C2=CSC3=NCCN23)cc1 the results were CHO parental Ca inactive, TAAR1 agonist inactive, OX1R antag-1 inactive, TAAR1 antagonist inactive and OX1R antag-2 inactive.
CCc1nc2ccc(C(=O)N3CCN(C(=O)c4ccco4)CC3)cn2c1N(C)C(=O)c1cccc(OC)c1 was read as TAAR1 agonist inactive and TAAR1 antagonist inactive.
NC(=O)[C@@H]1CCCCNc2c(F)cc([N+](=O)[O-])cc2C(=O)N[C@@H](CC(=O)O)C(=O)N[C@@H](CCC(=O)O)C(=O)N1 was read as CHO parental Ca inactive, OX1R antag-1 109.6, GPR7 antag inactive, OX1R antag-2 inactive, OX1R HTRF confirm inactive and CHO-K1 HTRF 33.4.
Screening CC1=C(C(=O)OC2CCCCC2)C(c2ccc(C)o2)C2=C(CCCC2=O)N1 (configuration not stated) returned CHO parental Ca inactive, TAAR1 agonist inactive, OX1R antag-1 99, GPR7 antag inactive, TAAR1 antagonist inactive, OX1R antag-2 inactive, OX1R HTRF confirm 87 and CHO-K1 HTRF inactive.
COc1ccc(NC(=O)C[C@H]2C(=O)N(Cc3ccccc3)C[C@@H]2c2ccc(OC)cc2)cc1 was read as TAAR1 agonist inactive and TAAR1 antagonist inactive.
N#Cc1cc([N+](=O)[O-])ccc1NC(=O)COC(=O)C12CC3CC(CC(C3)C1)C2 was read as CHO parental Ca inactive, OX1R antag-1 inactive, GPR7 antag inactive and OX1R antag-2 inactive.
Screening COc1ccc(C2=NOC(Cn3nc(-c4ccccc4)cc3C(=O)O)C2)cc1 (configuration not stated) returned CHO parental Ca inactive, TAAR1 agonist inactive, OX1R antag-1 inactive, TAAR1 antagonist inactive and OX1R antag-2 inactive.
Screening O=C1C2C3C=CC(C4CC34)C2C(=O)N1/N=C/c1ccc(-c2ccc(F)cc2[N+](=O)[O-])o1 (configuration not stated) returned CHO parental Ca inactive, TAAR1 agonist inactive, OX1R antag-1 inactive, GPR7 antag inactive, TAAR1 antagonist inactive and OX1R antag-2 inactive.
Screening CCOC(=O)c1c(C)oc2c1c(C(c1cccnc1)N1CCCCC1)c(O)c1ccccc12 (configuration not stated) returned CHO parental Ca inactive, TAAR1 agonist inactive, OX1R antag-1 95.0, GPR7 antag inactive, TAAR1 antagonist inactive, OX1R antag-2 inactive, OX1R HTRF confirm inactive and CHO-K1 HTRF inactive.
Screening CCc1cc2c(=O)c(-c3nc(C)cs3)coc2cc1O returned CHO parental Ca inactive, TAAR1 agonist inactive, OX1R antag-1 82, GPR7 antag inactive, TAAR1 antagonist inactive, OX1R antag-2 inactive, OX1R HTRF confirm 78 and CHO-K1 HTRF inactive.
O=C(NCC1COc2ccccc2O1)C1CCCN(S(=O)(=O)c2cccc3nsnc23)C1 (configuration not stated) was read as CHO parental Ca inactive, TAAR1 agonist inactive, OX1R antag-1 inactive, GPR7 antag inactive, TAAR1 antagonist inactive and OX1R antag-2 inactive.
Cc1cc(Cl)ccc1OCC(=O)NNC(=O)c1cccs1 was read as CHO parental Ca inactive, TAAR1 agonist inactive, OX1R antag-1 inactive, GPR7 antag inactive, TAAR1 antagonist inactive and OX1R antag-2 inactive.
CC[n+]1ccc(/C=C2\Sc3ccccc3N2CCCS(=O)(=O)[O-])c2ccccc21 was read as CHO parental Ca inactive, TAAR1 agonist inactive, OX1R antag-1 97, GPR7 antag inactive, TAAR1 antagonist inactive, OX1R antag-2 inactive, OX1R HTRF confirm inactive and CHO-K1 HTRF inactive.
